According to ChEMBL document CHEMBL1143700, “Antiangiogenic versus cytotoxic activity in analogues of aeroplysinin-1” (Bioorg Med Chem, 2007):
Converted amounts (≈) assume the structure as drawn.

Key:
[1] = Cytotoxicity against BAEC after 2 days by MTT assay; type: cell-based, Bos taurus
How it was run: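 BAE cells (primary bovine aortic endothelium, collagenase-isolated; grown in DMEM/20% FBS), 8·10³ per well, exposed to serial dilutions for 2 days at 37 °C, 5% CO₂. MTT (5 mg/mL in PBS) then added for a further 2 h at 37 °C. Formazan dissolved in DMSO and read spectrophotometrically. IC50 = concentration inhibiting growth by 50%; ">" means not reached at the top concentration tested.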

[2] = Effect on tube formation of BAEC assessed as sprouting inhibition after 48 hrs; type: functional, Bos taurus
How it was run: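 BAE cells coated onto Cytodex 3 microcarrier beads over 48 h at 37 °C, 5% CO₂. Beads (250/mL) seeded onto Matrigel in wells containing compound; medium added after 30 min. After 48 h, sprout extent and length scored by microscopy against untreated wells. MIC = lowest concentration with no tube formation; ">" means not reached at the top concentration tested.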

[3] = Ratio of MIC for BAEC sprouting to IC50 for BAEC; type: functional, Bos taurus
[4] = Bos taurus, 48 h, read-out: MIC

Question: With COc1c(Br)cc(CO)c(OCc2ccccc2)c1Br as the molecule, how does the IC50 ([1]; Bos taurus, BAEC, 48 h) read?
Answer: > 12 µM

Question: And the MIC [2, 4]?
Answer: > 12 µM

Question: For COc1c(Br)cc(/C=C2\N=C(c3ccccc3)OC2=O)c(O)c1Br, which IC50 ([1]; Bos taurus, BAEC, 48 h) is on record?
Answer: > 22 µM

Question: And the MIC [2, 4]?
Answer: > 22 µM

Question: With O=C1C(Br)=CC(Br)=C[C@]12CO2 as the molecule, how does the IC50 ([1]; Bos taurus, BAEC, 48 h) read?
Answer: 12 µM

Question: And the MIC [2, 4]?
Answer: 2 µM (≈ 0.56 µg/mL)

Question: What about the Ratio [3] of the same molecule?
Answer: 6

Question: For COC1=CC(=O)[C@]2(C=C1)CO2, which IC50 ([1]; Bos taurus, BAEC, 48 h) is on record?
Answer: 33 µM

Question: What about the MIC [2, 4] of the same molecule?
Answer: 33 µM (≈ 5.02 µg/mL)

Question: And the Ratio [3]?
Answer: 1

Question: What does the source list for OCc1cc(Br)cc(Br)c1O?
Answer: IC50 ([1]; Bos taurus, BAEC, 48 h): > 35 µM; MIC [2, 4]: 71 µM (≈ 20 µg/mL)

Question: Which IC50 ([1]; Bos taurus, BAEC, 48 h) does the source give for COC(=O)COc1c(CO)cc(Br)c(OC)c1Br here?
Answer: > 26 µM

Question: And the MIC [2, 4]?
Answer: > 26 µM

Question: With COc1c(Br)cc(/C=C2\N=C(c3ccccc3)OC2=O)c(OCc2cc(N(C)C)ccc2Br)c1Br [listing 1 of 2 here] as the molecule, how does the IC50 ([1]; baec) read?
Answer: > 15 µM

Question: And the MIC [2]?
Answer: >30 µM

Question: With COC1=CC(=O)[C@]2(C=C1Br)CO2 as the molecule, how does the IC50 ([1]; Bos taurus, BAEC, 48 h) read?
Answer: > 22 µM

Question: What about the MIC [2, 4] of the same molecule?
Answer: > 22 µM

Question: Which IC50 ([1]; Bos taurus, BAEC, 48 h) does the source give for O=Cc1cc(Br)cc(Br)c1O here?
Answer: 36 µM

Question: And the MIC [2, 4]?
Answer: 71 µM (≈ 19.9 µg/mL)

Question: What about the Ratio [3] of the same molecule?
Answer: 0.5

Question: Which IC50 ([1]; Bos taurus, BAEC, 48 h) does the source give for COc1c(Br)cc(/C=C2\N=C(c3ccccc3)OC2=O)c(OC(=O)c2ccc(N(C)C)cc2)c1Br here?
Answer: 83 µM

Question: And the MIC [2, 4]?
Answer: > 17 µM

Question: Which IC50 ([1]; Bos taurus, BAEC, 48 h) does the source give for COC(=O)/C=C/c1cc(Br)c(OC)c(Br)c1O here?
Answer: > 14 µM

Question: What about the MIC [2, 4] of the same molecule?
Answer: > 14 µM

Question: For COc1c(Br)cc(/C=C2\N=C(c3ccccc3)OC2=O)c(OCc2cc(N(C)C)ccc2Br)c1Br [listing 2 of 2 here], which IC50 ([1]; baec) is on record?
Answer: 71 µM

Question: And the MIC [2, 4]?
Answer: > 28 µM

Question: For COc1c(Br)cc(CO)c(O)c1Br, which IC50 ([1]; Bos taurus, BAEC, 48 h) is on record?
Answer: > 16 µM

Question: And the MIC [2, 4]?
Answer: > 16 µM

Question: With COc1c(Br)cc(/C=C2\N=C(c3ccccc3)OC2=O)c(OC(=O)c2ccccc2)c1Br as the molecule, how does the IC50 ([1]; Bos taurus, BAEC, 48 h) read?
Answer: > 18 µM

Question: And the MIC [2, 4]?
Answer: 27 µM (≈ 15 µg/mL)

Question: Which IC50 ([1]; Bos taurus, BAEC, 48 h) does the source give for O=C1C=CC(Br)=C[C@]12CO2 here?
Answer: > 25 µM

Question: And the MIC [2, 4]?
Answer: 25 µM (≈ 5.03 µg/mL)

Question: For COC1=C(Br)[C@H](O)[C@](O)(CC#N)C=C1Br (single isomer, unassigned), which IC50 ([1]; Bos taurus, BAEC, 48 h) is on record?
Answer: 29 µM

Question: What about the MIC [2, 4] of the same molecule?
Answer: 2 µM (≈ 0.678 µg/mL)

Question: What about the Ratio [3] of the same molecule?
Answer: 14

Question: For COC(=O)/C(=C/c1cc(Br)c(OC)c(Br)c1OCc1ccccc1)NC(=O)c1ccccc1, which IC50 ([1]; Bos taurus, BAEC, 48 h) is on record?
Answer: > 17 µM

Question: And the MIC [2, 4]?
Answer: > 35 µM

Question: With O=C1C2(Br)C=C(Br)C([C@H]3[C@]2(Br)C=C(Br)C(=O)[C@]32CO2)[C@@]12CO2 (some centres undefined) as the molecule, how does the IC50 ([1]; Bos taurus, BAEC, 48 h) read?
Answer: 4 µM

Question: And the MIC [2, 4]?
Answer: 2 µM (≈ 1.12 µg/mL)

Question: What about the Ratio [3] of the same molecule?
Answer: 2

Question: Which IC50 ([1]; Bos taurus, BAEC, 48 h) does the source give for COC1=C(Br)C(=O)[C@]2(C=C1Br)CO2 here?
Answer: 161 µM

Question: What about the MIC [2, 4] of the same molecule?
Answer: 3 µM (≈ 0.93 µg/mL)

Question: And the Ratio [3]?
Answer: 54

Question: With COC(=O)COc1c(C=O)cc(Br)c(OC)c1Br as the molecule, how does the IC50 ([1]; Bos taurus, BAEC, 48 h) read?
Answer: 151 µM

Question: And the MIC [2, 4]?
Answer: 52 µM (≈ 19.9 µg/mL)

Question: What about the Ratio [3] of the same molecule?
Answer: 3

Question: With COc1c(Br)cc(/C=C2\N=C(c3ccccc3)OC2=O)c(OCc2ccccc2)c1Br as the molecule, how does the IC50 ([1]; Bos taurus, BAEC, 48 h) read?
Answer: 921 µM

Question: And the MIC [2, 4]?
Answer: 1 µM (≈ 0.543 µg/mL)

Question: And the Ratio [3]?
Answer: 921

Question: Which IC50 ([1]; Bos taurus, BAEC, 48 h) does the source give for COc1c(Br)cc(C=O)c(OCc2ccccc2)c1Br here?
Answer: > 12.5 µM

Question: What about the MIC [2, 4] of the same molecule?
Answer: > 12.5 µM

Question: For COC1=C(Br)C(=O)[C@@]2(CO2)C(OC)=C1Br, which IC50 ([1]; Bos taurus, BAEC, 48 h) is on record?
Answer: > 15 µM

Question: And the MIC [2, 4]?
Answer: 15 µM (≈ 5.1 µg/mL)

Question: With COc1c(Br)cc(C=O)c(OCc2cc(N(C)C)ccc2Br)c1Br as the molecule, how does the IC50 ([1]; Bos taurus, BAEC, 48 h) read?
Answer: > 19 µM

Question: And the MIC [2, 4]?
Answer: > 38 µM

Question: Which IC50 ([1]; Bos taurus, BAEC, 48 h) does the source give for COc1c(Br)cc(C=O)c(OC(=O)c2ccc(N(C)C)cc2)c1Br here?
Answer: > 22 µM

Question: What about the MIC [2, 4] of the same molecule?
Answer: > 44 µM

Question: Which IC50 ([1]; Bos taurus, BAEC, 48 h) does the source give for COc1c(Br)cc2c(c1Br)OCC(O)OC2 (centres undefined) here?
Answer: > 28 µM

Question: What about the MIC [2, 4] of the same molecule?
Answer: > 28 µM

Question: Which IC50 ([1]; Bos taurus, BAEC, 48 h) does the source give for COC1=C(Br)C(=O)[C@]2(C=C1)CO2 here?
Answer: 11 µM

Question: And the MIC [2, 4]?
Answer: 3 µM (≈ 0.693 µg/mL)

Question: And the Ratio [3]?
Answer: 4

Question: With COc1ccc(C=O)c(O)c1 as the molecule, how does the IC50 ([1]; Bos taurus, BAEC, 48 h) read?
Answer: > 33 µM

Question: And the MIC [2, 4]?
Answer: > 33 µM

Question: With COc1c(Br)cc(C=O)c(OC(C)=O)c1Br as the molecule, how does the IC50 ([1]; Bos taurus, BAEC, 48 h) read?
Answer: 23 µM

Question: What about the MIC [2, 4] of the same molecule?
Answer: 33 µM (≈ 11.6 µg/mL)

Question: What about the Ratio [3] of the same molecule?
Answer: 0.7

Question: With COc1c(Br)cc(CO)c(OCCO)c1Br as the molecule, how does the IC50 ([1]; Bos taurus, BAEC, 48 h) read?
Answer: > 28 µM

Question: What about the MIC [2, 4] of the same molecule?
Answer: 28 µM (≈ 9.97 µg/mL)

Question: With COc1c(Br)cc(C=O)c(O)c1Br as the molecule, how does the IC50 ([1]; Bos taurus, BAEC, 48 h) read?
Answer: 806 µM

Question: And the MIC [2, 4]?
Answer: > 16 µM

Question: With COC(=O)CCc1cc(Br)c(OC)c(Br)c1O as the molecule, how does the IC50 ([1]; Bos taurus, BAEC, 48 h) read?
Answer: 136 µM

Question: What about the MIC [2, 4] of the same molecule?
Answer: > 27 µM
